# Experimental data reported in ChEMBL document CHEMBL1137668, “Activities of several classes of acyclic nucleoside phosphonates against camelpox virus replication in different cell culture models” (Antimicrob Agents Chemother, 2007).
# The source made the active and inactive calls. The rule behind the calls is not given here.
# Columns and labels:
# [1] = Cytotoxicity against HEL299 cells after 4 days by Z1 Coulter counting analysis; format: cell-based, HEL 299; conditions: human, hel 299, 96 h
# In short: (§1)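 Cell growth inhibition: HEL cells were seeded at 3.5 × 10³ per well and PHKs at 5 × 10³ per well. Serial dilutions were added in duplicate after 1 day (HEL) or 3 days (PHK). After 4 days with compound, cells were trypsinized and counted with a Coulter counter (8 μm lower limit). CC50 is the concentration reducing growth by 50%, mean ± SD of at least two experiments.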
# [2] = Selectivity index, ratio of CC50 for HEL299 cells to EC50 for Camelpox virus CML1 infected in HEL299 cells; format: toxicity, cell-based, HEL 299; conditions: human, hel 299
# [3] = Selectivity index, ratio of CC50 for HEL299 cells to EC50 for Camelpox virus CML14 infected in HEL299 cells; format: toxicity, cell-based, HEL 299; conditions: human, hel 299
# [4] = Cytotoxicity against human PHK after 4 days by Z1 Coulter counting analysis; conditions: 96 h; in short: as §1
# Camelpox virus [5] = experiment: Antiviral activity against Camelpox virus CML14 infected in HEL299 cells assessed as reduction in viral titer after 6 days postinfection by virus yield reduction assay; format: functional; conditions: HEL 299
# Camelpox virus [6] = experiment: Antiviral activity against Camelpox virus CML1 infected in human PHK assessed as reduction in viral titer after 6 days postinfection by virus yield reduction assay; format: functional
# Camelpox virus [7] = experiment: Antiviral activity against Camelpox virus CML14 infected in human PHK assessed as reduction in viral titer after 6 days postinfection by virus yield reduction assay; format: functional
# Camelpox virus [8] = experiment: Antiviral activity against Camelpox virus CML1 infected in HEL299 cells assessed as complete inhibition of viral replication at 0.4 uM after 6 days postinfection by virus yield reduction assay; format: functional, organism-based; conditions: HEL 299
# Camelpox virus [9] = experiment: Antiviral activity against Camelpox virus CML14 infected in HEL299 cells assessed as complete inhibition of viral replication at 0.4 uM after 6 days postinfection by virus yield reduction assay; format: functional, organism-based; conditions: HEL 299
# Camelpox virus [10] = experiment: Antiviral activity against Camelpox virus CML1 infected in human PHK assessed as complete inhibition of viral replication at 4 uM after 6 days postinfection by virus yield reduction assay; format: functional, organism-based
# Camelpox virus [11] = experiment: Antiviral activity against Camelpox virus CML14 infected in human PHK assessed as complete inhibition of viral replication at 4 uM after 6 days postinfection by virus yield reduction assay; format: functional, organism-based
# Camelpox virus [12] = experiment: Antiviral activity against Camelpox virus CML1 infected in human PHK raft culture assessed as inhibition of viral replication at 38 uM after 7 days postinfection by virus yield reduction assay; format: functional, organism-based
# [13] = Cytotoxicity against differentiated epithelium of human PHK raft culture at 38 uM after 4 days by Z1 Coulter counting analysis; conditions: 96 h
# Camelpox virus [14] = experiment: Antiviral activity against Camelpox virus CML1 infected in human PHK raft culture assessed as inhibition of virus-induced cytopathic effect at 9 uM after 7 days postinfection; format: functional, organism-based
smiles,measurement,setting,value
CCCCCCCCCCCCCCCCOCCO[PH]1(O)CO[C@@H](Cn2c(N)ncnc2=O)CO1,CC50,[1],79 µM
same,Ratio CC50/IC50,[2],10
same,Ratio CC50/IC50,[3],12
same,CC50,[4],54 µM
same,Activity,Camelpox virus [5],Dose-dependent effect
same,Activity,Camelpox virus [6],Dose-dependent effect
same,Activity,Camelpox virus [7],Dose-dependent effect
same,Activity,Camelpox virus [8],Active
same,Activity,Camelpox virus [9],Active
same,Activity,Camelpox virus [10],Active
same,Activity,Camelpox virus [11],Active
same,Activity,Camelpox virus [12],Active
same,Activity,[13],Toxic
same,Activity,Camelpox virus [14],inactive
